Results as given in publication PMC11261338 (RSC Advances, 2024).

Tests used:
myoblast cells (C2C12) [1] = assay: MTT assay, IC50 against myoblast cells; format: cell-based; conditions: C2C12, 48 h, read-out: IC50 (μM) C2C12
Outline: (§1)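 Cells kept at 37 °C, 5% CO2: AGS in RPMI-1640 and C2C12 in DMEM, each with 10% FBS, 0.25 μg mL−1 amphotericin B and 25 μg mL−1 gentamicin. 5000 cells/well were seeded for 12 h, then given test compound at 1000, 100, 10, 1 and 0.1 μM for 48 h. Untreated cells served as controls.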

[2] = system: AGS (gastric adenocarcinoma) cells; assay: MTT assay, IC50 against gastric cancer cells; format: cell-based; conditions: 48 h, read-out: IC50 (μM) AGS
Outline: as §1

[3] = system: MCF-7 (mammary carcinoma) cells; assay: MTT assay, IC50 against breast cancer cells; format: cell-based; conditions: Homo sapiens, MCF7, 48 h, read-out: IC50 (μM) MCF-7
Outline: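 MCF-7 cells grown in DMEM with human insulin (10 μg mL−1), 10% FBS, amphotericin B and gentamicin at 37 °C, 5% CO2. Seeded at 5000 cells per well for 12 h, then exposed 48 h to the test compound at 0.1, 1, 10, 100 and 1000 μM, with untreated controls. PBS wash, 0.5 mg mL−1 MTT for 90 min at 37 °C, DMSO solubilisation, A570.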

myoblast cells (C2C12) [4] = assay: MTT cell viability of normal myoblast cells at a single concentration; format: cell-based, human; conditions: DHPM 10 μM, 48 hours
Outline: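 C2C12 myoblasts were grown in DMEM with 10% FBS, amphotericin B and gentamicin at 37 °C, 5% CO2, and seeded at 5000 cells/well for 12 h. Test compound was applied at 10 μM for 48 h. Cells were washed with PBS, given 0.5 mg mL−1 MTT in PBS for 90 min at 37 °C, and the formazan was dissolved in DMSO with 30 min agitation in the dark. A570 was read, in triplicate.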

IC50 [2] | IC50 [3] | Structure (SMILES) | IC50 (myoblast cells (C2C12) [1]) | viability (%) of myoblast cells (C2C12) (myoblast cells (C2C12) [4])
40 ± 6.2 µM | 25.6 ± 7.3 µM | CCOC(=O)C1=C(C)NC(=S)NC1c1cccc(O)c1 (stereo not shown) [Monastrol, reference compound] | 35.5 ± 6.4 µM | –
126 ± 4.6 µM | 39.2 ± 4.9 µM | CCCCCCCC/C=C\CCCCCCCCOC(=O)C1=C(C)NC(=S)NC1c1ccc(C)cc1 (stereo not shown) [11h, (Z)-Octadec-9-enyl 6-methyl-2-thioxo-4-(p-tolyl)-1,2,3,4-tetrahydropyrimidine-5-carboxylate] | 362 ± 12.6 µM | –
146 ± 25.9 µM | 8.8 ± 8.3 µM | CCCCCCCC/C=C\CCCCCCCCOC(=O)C1=C(C)NC(=S)NC1c1cccc(Cl)c1 (stereo not shown) [11f, (Z)-Octadec-9-enyl 4-(3-chlorophenyl)-6-methyl-2-thioxo-1,2,3,4-tetrahydropyrimidine-5-carboxylate] | 307 ± 143 µM | –
101.8 ± 0.6 µM | 16.4 ± 2.7 µM | CCCCCCCC/C=C\CCCCCCCCOC(=O)C1=C(C)NC(=S)NC1c1ccc(OC)cc1 (stereo not shown) [11i, (Z)-Octadec-9-enyl 4-(4-methoxyphenyl)-6-methyl-2-thioxo-1,2,3,4-tetrahydropyrimidine-5-carboxylate] | 166 ± 8.9 µM | –

Second part, the molecule before the results:

Structure (SMILES) | IC50 [2] | IC50 [3] | IC50 (myoblast cells (C2C12) [1]) | viability (%) of myoblast cells (C2C12) (myoblast cells (C2C12) [4])
CCCCCCCC/C=C\CCCCCCCCOC(=O)C1=C(C)NC(=S)NC1c1cccc(O)c1 (stereo not shown) [11c, (Z)-Octadec-9-enyl 4-(3-hydroxyphenyl)-6-methyl-2-thioxo-1,2,3,4-tetrahydropyrimidine-5-carboxylate] | 125 ± 6.2 µM | 28.4 ± 7 µM | 446 ± 84.2 µM | –
CCCCCCCC/C=C\CCCCCCCCOC(=O)C1=C(C)NC(=S)NC1c1ccccc1O (stereo not shown) [11b, (Z)-Octadec-9-enyl 4-(2-hydroxyphenyl)-6-methyl-2-thioxo-1,2,3,4-tetrahydropyrimidine-5-carboxylate] | 20.2 ± 2.1 µM | 10.1 ± 1.3 µM | 88.5 ± 6.4 µM | –
CCCCCCCC/C=C\CCCCCCCCOC(=O)C1=C(C)NC(=O)NC1c1cccc(O)c1 (stereo not shown) [10c, (Z)-Octadec-9-enyl 4-(3-hydroxyphenyl)-6-methyl-2-oxo-1,2,3,4-tetrahydropyrimidine-5-carboxylate] | 12.1 ± 0.4 µM | 2.3 ± 0.4 µM | 18.4 ± 10.5 µM | ~70%
